Assay results: article PMC10247892 (Biomedicine & Pharmacotherapy, 2023)
“Also recorded” adds a separate entry of the source.

Legend:
[1] = molecular target: SARS-CoV-2 3CL main protease (MBP-tagged) (Severe acute respiratory syndrome coronavirus 2, UniProt P0DTD1); format: biochemical; settings: increasing concentrations
[2] = tested on: Calu-3 cells; assay: Lipidomic analysis of Calu-3 cells after MβCD treatment; format: cell-based; settings: increasing concentrations, 2 h
Summary of the method: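 Calu-3 cells were seeded at 3 million/well and treated with 0, 0.6 or 2.5 mM test compound for 2 h at 37 °C and 5 % CO2. Plasma membrane lipid composition was then measured by lipidomics.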

[3] = tested on: SARS-CoV-2 NanoLuc replicative competent reporter virus; parameters: species or system golden Syrian hamsters; settings: hamster, in vivo

What does the source list for Methyl-β-cyclodextrin [MβCD]?
Inhibition of M^pro activity (in words) [1]: did not show activity; Effect on phosphatidylcholine (in words) [2]: did not affect phosphatidylcholine; Nanoluciferase signal in nasal turbinates and lungs (in words) [3]: no nanoluciferase signal was detected; also recorded: no sign of infection was detected
